Data set [1] is filed under the species Homo sapiens. Briefly: Concentration required to inhibit ADP-induced platelet aggregation by 50%.
A short description of data set [2]: Partition coefficient (logP). The following applies: octanol/water. Type of data set: physicochemical.
The species named for data set [3] is Homo sapiens. As to the kind of experiment: Concentration inhibits collagen-induced platelet aggregation by 50%(Human blood). It is filed as functional. The essentials:
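Human platelets from citrated PRP washed in HEPES-buffered saline pH 7.4 (EGTA 5 mM, PGE1 1 μM), aequorin-loaded, resuspended with 1 mM MgCl2 and 1 mM CaCl2 at (3-4) × 10^5 platelets/μL. Fibrinogen 1.2 μg added, 37 °C, 1100 rpm stirring. Compound in 95% ethanol added 1 min before collagen (5 μg). Aggregation recorded 5 min. IC50 from linear regression of IC% on log concentration.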

Broadly, the IC50 is the midpoint of a concentration-inhibition curve. Low readings indicate greater potency in that assay, high ones weaker potency in that assay. A word on the logP: it is a log measure of how a compound divides between an organic and an aqueous phase. On to `CCN(CC)CC1CCCN(Cc2ccc(CN3CCCC(CN(CC)CC)C3)cc2)C1` (stereo unspecified), for which it took 1560 µM to reach half-maximal inhibition in the data set filed under Homo sapiens [1] (Homo sapiens) (IC50). For the same compound, the logP in data set [2] (read-out: logP) was 4.8.
As for `CCCCN(C)C(=O)C1CCCN(Cc2ccc(CN3CCCC(C(=O)N(C)CCCC)C3)cc2)C1` (stereo unspecified), in the data set filed under Homo sapiens [1] (Homo sapiens), the IC50 was determined as 22.1 µM. Moreover, the logP in data set [2] (read-out: logP) stood at 4.52.
For `CCN(Cc1ccccc1)C(=O)C1CCCN(Cc2ccc(CN3CCCC(C(=O)N(CC)Cc4ccccc4)C3)cc2)C1` (stereo unspecified), in that order: 37.7 µM and 5.76.
`Br.Br.CCCCCCCCCCNC(=O)C1CCCN(Cc2ccc(CN3CCCC(C(=O)NCCCCCCCCCC)C3)cc2)C1` (stereo unspecified): in the data set listed under Homo sapiens [1] (Homo sapiens), it took 862 µM to reach half-maximal inhibition (IC50). The compound also returned a log partition coefficient (logP) in data set [2] of 10.202.
`O=C(NCc1ccccc1)C1CCCN(Cc2ccc(CN3CCCC(C(=O)NCc4ccccc4)C3)cc2)C1` (stereo unspecified) displayed an IC50 in the data set listed under Homo sapiens [1] (Homo sapiens) of 53.6 µM. In data set [2] (read-out: logP), the logP was 4.18.
Regarding `CCCCN(CCCC)C(=O)C1CCCN(Cc2ccc(CN3CCCC(C(=O)N(CCCC)CCCC)C3)cc2)C1` (stereo unspecified), the IC50 in the data set listed under Homo sapiens [1] (Homo sapiens) came to 58.7 µM. Besides, the logP in data set [2] (read-out: logP) turned out to be 7.63.
`CCCN(Cc1ccccc1)C(=O)C1CCCN(Cc2ccc(CN3CCCC(C(=O)N(CCC)Cc4ccccc4)C3)cc2)C1` (stereo unspecified) showed an IC50 in the data set filed under Homo sapiens [1] (Homo sapiens) of 72.9 µM. The logP in data set [2] (read-out: logP) turned out to be 6.79.
`CN(Cc1ccccc1)C(=O)C1CCCN(Cc2ccc(CN3CCCC(C(=O)N(C)Cc4ccccc4)C3)cc2)C1` (stereo unspecified): in the data set filed under Homo sapiens [1] (Homo sapiens), the IC50 was found to be 27.3 µM. In addition, the logP in data set [2] (read-out: logP) was found to be 4.72.
Turning to `O=C(C1CCCN(Cc2ccc(CN3CCCC(C(=O)N(Cc4ccccc4)Cc4ccccc4)C3)cc2)C1)N(Cc1ccccc1)Cc1ccccc1` (stereo unspecified), in data set [2] (read-out: logP), the logP is 8.03.
With `CCN(CC)C(=O)C1CCCN(Cc2ccc(CN3CCCC(C(=O)N(CC)CC)C3)cc2)C1` (single isomer, unassigned; (-)), the IC50 in the data set filed under Homo sapiens [1] was 233 µM; in the data set filed under Homo sapiens [3] it was 199 µM.
Turning to `CCN(CC)C(=O)C1CCCN(Cc2ccc(CN3CCCC(C(=O)N(CC)CC)C3)cc2)C1` (stereo in doubt; 3a), the figures for the IC50 in the data set listed under Homo sapiens [1] and in the data set listed under Homo sapiens [3] were 44.5 µM and 20.2 µM, respectively. For the same compound, the logP in data set [2] (read-out: logP) worked out at 3.48.
Take `CCN(CC)C(=O)C1CCCN(Cc2ccc(CN3CCCC(C(=O)N(CC)CC)C3)cc2)C1` (stereo in doubt; 3a-B (0)): the IC50 in the data set listed under Homo sapiens [1] is 41.4 µM; in the data set listed under Homo sapiens [3], 65.7 µM.
For `CCN(CC)C(=O)C1CCCN(Cc2ccc(CN3CCCC(C(=O)N(CC)CC)C3)cc2)C1` (stereo in doubt; 3a-C (+)), in that order: 15.3 µM and 10.7 µM.

(Values after ChEMBL document CHEMBL1125511, “Molecular determinants of the platelet aggregation inhibitory activity of carbamoylpiperidines” (J Med Chem, 1992).)
